# Laboratory results as given in article PMC11261800 (Heliyon, 2024).
# Test system: HaCaT cells
# Assay: Proliferation of HaCaT keratinocytes, CCK-8
# Format: cell-based, human
# Conditions: 100 μM, positive control, 72 h, 0.4 % serum
# Procedure, shortened: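 HaCaT keratinocytes, grown at 37 °C in DMEM with 10 % (v/v) FBS, were seeded at 5 × 10^3 cells/well and cultured for 24 h. They were then serum-starved for 24 h in DMEM with 0.4 % serum and exposed to test sample in the same medium for 72 h. After 2 h in 10 % CCK-8, A450 was read. Proliferative activity = (A2−A1)/(A3−A1) × 100 %, against untreated cells and cell-free blank; mean ± SD, n = 3.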
molecule,measurement,value
"Epidermal growth factor (protein, UniProt P01133 23-1207, looked up, Pro-epidermal growth factor) Pro-epidermal growth factor: PQHWSCPEGTLAGNGNSTCVGPAPFLIFSHGNSIFRIDTEGTNYEQLVVDAGVSVIMDFHYNEKRIYWVDLERQLLQRVFLNGSRQERVCNIEKNVSGMAINWINEEVIWSNQQEGIITVTDMKGNNSHILLSALKYPANVAVDPVERFIFWSSEVAGSLYRADLDGVGVKALLETSEKITAVSLDVLDKRLFWIQYNREGSNSLICSCDYDGGSVHISKHPTQHNLFAMSLFGDRIFYSTWKMKTIWIANKHTGKDMVRINLHSSFVPLGELKVVHPLAQPKAEDDTWEPEQKLCKLRKGNCSSTVCGQDLQSHLCMCAEGYALSRDRKYCEDVNECAFWNHGCTLGCKNTPGSYYCTCPVGFVLLPDGKRCHQLVSCPRNVSECSHDCVLTSEGPLCFCPEGSVLERDGKTCSGCSSPDNGGCSQLCVPLSPVSWECDCFPGYDLQLDEKSCAASGPQPFLLFANSQDIRHMHFDGTDYGTLLSQQMGMVYALDHDPVENKIYFAHTALKWIERANMDGSQRERLIEEGVDVPEGLAVDWIGRRFYWTDRGKSLIGRSDLNGKRSKIITKENISQPRGIAVHPMAKRLFWTDTGINPRIESSSLQGLGRLVIASSDLIWPSGITIDFLTDKLYWCDAKQSVIEMANLDGSKRRRLTQNDVGHPFAVAVFEDYVWFSDWAMPSVMRVNKRTGKDRVRLQGSMLKPSSLVVVHPLAKPGADPCLYQNGGCEHICKKRLGTAWCSCREGFMKASDGKTCLALDGHQLLAGGEVDLKNQVTPLDILSKTRVSEDNITESQHMLVAEIMVSDQDDCAPVGCSMYARCISEGEDATCQCLKGFAGDGKLCSDIDECEMGVPVCPPASSKCINTEGGYVCRCSEGYQGDGIHCLDIDECQLGEHSCGENASCTNTEGGYTCMCAGRLSEPGLICPDSTPPPHLREDDHHYSVRNSDSECPLSHDGYCLHDGVCMYIEALDKYACNCVVGYIGERCQYRDLKWWELRHAGHGQQQKVIVVAVCVVVLVMLLLLSLWGAHYYRTQKLLSKNPKNPYEESSRDVRSRRPADTEDGMSSCPQPWFVVIKEHQDLKNGGQPVAGEDGQAADGSMQPTSWRQEPQLCGMGTEQGCWIPVSSDKGSCPQVMERSFHMPSYGTQTLEGGVEKPHSLLSANPLWQQRALDPPHQMELTQ",cell viability (proliferation of HaCaT keratinocytes),106.76%
